Source: ChEMBL document CHEMBL1142169, “In vitro antibacterial activity of the pyrrolopyrazolyl-substituted oxazolidinone RWJ-416457” (2007)
≈ marks a conversion by molar mass, not a printed value.

How the values were obtained:
Assay type in all cases: functional
[1] = tested on: Streptococcus pneumoniae; assay: Antibacterial activity against penicillin-resistant Streptococcus pneumoniae
How it was run: (§1)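 MIC by CLSI (formerly NCCLS) broth microdilution for aerobically growing bacteria.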

[2] = tested on: Staphylococcus; assay: Antibacterial activity against methicillin-resistant coagulase-negative staphylococci; how it was run: as §1
[3] = tested on: Streptococcus pyogenes; assay: Antibacterial activity against macrolide-resistant Streptococcus pyogenes; how it was run: as §1
[4] = tested on: Staphylococcus aureus; assay: Antibacterial activity against methicillin-resistant Staphylococcus aureus; how it was run: as §1
[5] = tested on: Legionella pneumophila; assay: Antibacterial activity against Legionella pneumophila
How it was run: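 L. pneumophila broth microdilution. Inoculum suspended in buffered yeast extract broth and added to wells holding serial antibiotic dilutions. Incubated aerobically at 34°C to 36°C for 48 h. MIC taken as the lowest concentration inhibiting visible growth.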

[6] = tested on: Staphylococcus aureus; assay: Antibacterial activity against methicillin-resistant Staphylococcus aureus OC 2878 by time kill experiments
How it was run: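 Time-kill by CLSI methodology with drug at four times the MIC against MRSA OC 2878, alongside a drug-free control culture. Viable counts were followed over time.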

[7] = tested on: Enterococcus faecalis; assay: Antibacterial activity against Enterococcus faecalis ATCC 51922 by time kill experiments
How it was run: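 Time-kill curves run per CLSI methodology, with drug at four times the MIC measured for the isolate. Growth in drug-containing medium was followed alongside a drug-free control medium over time.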

[8] = tested on: Enterococcus faecalis; assay: Antibacterial activity against linezolid-susceptible Enterococcus faecalis; how it was run: as §1
[9] = tested on: Staphylococcus; assay: Antibacterial activity against methicillin-susceptible coagulase-negative staphylococci; how it was run: as §1
[10] = tested on: Streptococcus pneumoniae; assay: Antibacterial activity against macrolide-resistant Streptococcus pneumoniae; how it was run: as §1
[11] = tested on: Moraxella catarrhalis; assay: Antibacterial activity against Moraxella catarrhalis
How it was run: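 MIC determined by the CLSI (formerly NCCLS) broth microdilution procedure for aerobically growing bacteria.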

[12] = tested on: Staphylococcus; assay: Antibacterial activity against coagulase-negative staphylococci; how it was run: as §1
[13] = tested on: Streptococcus pneumoniae; assay: Antibacterial activity against Streptococcus pneumoniae; how it was run: as §1
[14] = tested on: Mycoplasmoides pneumoniae; assay: Antibacterial activity against Mycoplasma pneumoniae
How it was run: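 Microbroth MIC following Waites et al. Isolates were titred in SP4 glucose broth by serial 10-fold dilution to count color changing units. Drug was serially diluted in antibiotic-free SP4 glucose broth and inoculated at 104 CCU/ml, then incubated at 35°C until control wells changed color. The MIC was the lowest concentration preventing color change.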

[15] = tested on: Staphylococcus aureus; assay: Antibacterial activity against vancomycin-intermediate methicillin-resistant Staphylococcus aureus; how it was run: as §1
[16] = tested on: Staphylococcus aureus; assay: Antibacterial activity against Staphylococcus aureus; how it was run: as §1
[17] = tested on: Staphylococcus aureus; assay: Antibacterial activity against methicillin-susceptible Staphylococcus aureus; how it was run: as §1
[18] = tested on: Staphylococcus aureus; assay: Antibacterial activity against community-acquired methicillin-resistant Staphylococcus aureus; how it was run: as §1
[19] = tested on: Streptococcus pneumoniae; assay: Antibacterial activity against fluoroquinolone-resistant Streptococcus pneumoniae; how it was run: as §1
[20] = tested on: Enterococcus faecium; assay: Antibacterial activity against linezolid-susceptible Enterococcus faecium; how it was run: as §1

| Structure (SMILES) | MIC50 [1] [µg/mL] | MIC90 [1] [µg/mL] | MIC50 [2] [µg/mL] | MIC90 [2] [µg/mL] | MIC50 [3] [µg/mL] | MIC90 [3] [µg/mL] | MIC50 [4] [µg/mL] | MIC90 [4] [µg/mL] | MIC50 [5] [µg/mL] | MIC90 [5] [µg/mL] | MIC50 [8] [µg/mL] | MIC90 [8] [µg/mL] | MIC50 [9] [µg/mL] | MIC90 [9] [µg/mL] | MIC50 [12] [µg/mL] | MIC90 [12] [µg/mL] | MIC50 [15] [µg/mL] | MIC90 [15] [µg/mL] | MIC50 [18] [µg/mL] | MIC90 [18] [µg/mL] | other results |
| --- | --- | --- | --- | --- | --- | --- | --- | --- | --- | --- | --- | --- | --- | --- | --- | --- | --- | --- | --- | --- | --- |
| CC(=O)NC[C@H]1CN(c2ccc(N3Cc4cn(C)nc4C3)c(F)c2)C(=O)O1 | 0.5 (≈ 1.34 µM) | 0.5 (≈ 1.34 µM) | 0.5 (≈ 1.34 µM) | 1 (≈ 2.68 µM) | 0.5 (≈ 1.34 µM) | 0.5 (≈ 1.34 µM) | 1 (≈ 2.68 µM) | 2 (≈ 5.36 µM) | 4 (≈ 10.7 µM) | 8 (≈ 21.4 µM) | 0.5 (≈ 1.34 µM) | 1 (≈ 2.68 µM) | 0.5 (≈ 1.34 µM) | 0.5 (≈ 1.34 µM) | 0.5 (≈ 1.34 µM) | 1 (≈ 2.68 µM) | 0.5 (≈ 1.34 µM) | 2 (≈ 5.36 µM) | 1 (≈ 2.68 µM) | 2 (≈ 5.36 µM) | MIC [6]: 1 µg/mL (≈ 2.68 µM); MIC [7]: 1 µg/mL (≈ 2.68 µM); MIC50 [10]: 0.5 µg/mL (≈ 1.34 µM); MIC90 [10]: 0.5 µg/mL (≈ 1.34 µM); MIC50 [11]: 2 µg/mL (≈ 5.36 µM); MIC90 [11]: 4 µg/mL (≈ 10.7 µM); MIC50 [13]: 0.5 µg/mL (≈ 1.34 µM); MIC90 [13]: 0.5 µg/mL (≈ 1.34 µM); MIC50 [14]: 16 µg/mL (≈ 42.9 µM); MIC90 [14]: 32 µg/mL (≈ 85.7 µM); MIC50 [16]: 1 µg/mL (≈ 2.68 µM); MIC90 [16]: 2 µg/mL (≈ 5.36 µM); MIC50 [17]: 1 µg/mL (≈ 2.68 µM); MIC90 [17]: 2 µg/mL (≈ 5.36 µM); MIC50 [19]: 0.5 µg/mL (≈ 1.34 µM); MIC90 [19]: 0.5 µg/mL (≈ 1.34 µM); MIC50 [20]: 1 µg/mL (≈ 2.68 µM); MIC90 [20]: 1 µg/mL (≈ 2.68 µM) |
| CC[C@H]1OC(=O)[C@H](C)[C@@H](O[C@H]2C[C@@](C)(OC)[C@@H](O)[C@H](C)O2)[C@H](C)[C@@H](O[C@@H]2O[C@H](C)C[C@H](N(C)C)[C@H]2O)[C@](C)(O)C[C@@H](C)C(=O)[C@H](C)[C@@H](O)[C@]1(C)O [ERYTHROMYCIN] |  |  |  |  | 8 (≈ 10.9 µM) | > 16 |  |  |  |  |  |  |  |  |  |  |  |  |  |  | MIC50 [10]: 4 µg/mL (≈ 5.45 µM); MIC90 [10]: > 16 µg/mL; MIC50 [11]: 0.25 µg/mL (≈ 0.341 µM); MIC90 [11]: 0.25 µg/mL (≈ 0.341 µM) |
| C[C@H]1COc2c(N3CCN(C)CC3)c(F)cc3c(=O)c(C(=O)O)cn1c23.C[C@H]1COc2c(N3CCN(C)CC3)c(F)cc3c(=O)c(C(=O)O)cn1c23.O [LEVOFLOXACIN] |  |  |  |  |  |  |  |  | 0.12 | 0.5 |  |  |  |  |  |  |  |  |  |  | MIC50 [14]: 0.5 µg/mL; MIC90 [14]: 1 µg/mL; MIC50 [19]: 16 µg/mL; MIC90 [19]: > 16 µg/mL |
| CC(=O)NC[C@H]1CN(c2ccc(N3CCOCC3)c(F)c2)C(=O)O1 [LINEZOLID] | 1 (≈ 2.96 µM) | 1 (≈ 2.96 µM) | 2 (≈ 5.93 µM) | 2 (≈ 5.93 µM) | 1 (≈ 2.96 µM) | 2 (≈ 5.93 µM) | 4 (≈ 11.9 µM) | 4 (≈ 11.9 µM) | 4 (≈ 11.9 µM) | 16 (≈ 47.4 µM) | 2 (≈ 5.93 µM) | 2 (≈ 5.93 µM) | 1 (≈ 2.96 µM) | 2 (≈ 5.93 µM) | 2 (≈ 5.93 µM) | 2 (≈ 5.93 µM) | 1 (≈ 2.96 µM) | 4 (≈ 11.9 µM) | 4 (≈ 11.9 µM) | 4 (≈ 11.9 µM) | MIC50 [10]: 1 µg/mL (≈ 2.96 µM); MIC90 [10]: 1 µg/mL (≈ 2.96 µM); MIC50 [11]: 8 µg/mL (≈ 23.7 µM); MIC90 [11]: 8 µg/mL (≈ 23.7 µM); MIC50 [13]: 1 µg/mL (≈ 2.96 µM); MIC90 [13]: 1 µg/mL (≈ 2.96 µM); MIC50 [14]: > 64 µg/mL; MIC90 [14]: > 64 µg/mL; MIC50 [16]: 4 µg/mL (≈ 11.9 µM); MIC90 [16]: 4 µg/mL (≈ 11.9 µM); MIC50 [17]: 2 µg/mL (≈ 5.93 µM); MIC90 [17]: 4 µg/mL (≈ 11.9 µM); MIC50 [19]: 0.5 µg/mL (≈ 1.48 µM); MIC90 [19]: 1 µg/mL (≈ 2.96 µM); MIC50 [20]: 2 µg/mL (≈ 5.93 µM); MIC90 [20]: 4 µg/mL (≈ 11.9 µM) |
| Cc1onc(-c2ccccc2)c1C(=O)N[C@@H]1C(=O)N2[C@@H]1SC(C)(C)[C@@H]2C(=O)O [OXACILLIN] |  |  | > 16 | > 16 |  |  | > 32 | > 32 |  |  |  |  | 0.12 (≈ 0.299 µM) | 0.25 (≈ 0.623 µM) | > 16 | > 16 | > 32 | > 32 | 32 (≈ 79.7 µM) | 32 (≈ 79.7 µM) |  |
| CC1(C)S[C@@H]2[C@H](NC(=O)Cc3ccccc3)C(=O)N2[C@H]1C(=O)O [PENICILLIN G] | 2 (≈ 5.98 µM) | 4 (≈ 12 µM) |  |  |  |  |  |  |  |  |  |  |  |  |  |  |  |  |  |  |  |
| CN[C@H](CC(C)C)C(=O)N[C@H]1C(=O)N[C@@H](CC(N)=O)C(=O)N[C@H]2C(=O)N[C@H]3C(=O)N[C@H](C(=O)N[C@H](C(=O)O)c4cc(O)cc(O)c4-c4cc3ccc4O)[C@H](O)c3ccc(c(Cl)c3)Oc3cc2cc(c3O[C@@H]2O[C@H](CO)[C@@H](O)[C@H](O)[C@H]2O[C@H]2C[C@](C)(N)[C@H](O)[C@H](C)O2)Oc2ccc(cc2Cl)[C@H]1O [VANCOMYCIN] |  |  | 2 (≈ 1.38 µM) | 4 (≈ 2.76 µM) |  |  | 1 (≈ 0.69 µM) | 4 (≈ 2.76 µM) |  |  | 4 (≈ 2.76 µM) | > 16 | 2 (≈ 1.38 µM) | 4 (≈ 2.76 µM) | 2 (≈ 1.38 µM) | 4 (≈ 2.76 µM) | 4 (≈ 2.76 µM) | 8 (≈ 5.52 µM) | 1 (≈ 0.69 µM) | 1 (≈ 0.69 µM) | MIC50 [16]: 1 µg/mL (≈ 0.69 µM); MIC90 [16]: 4 µg/mL (≈ 2.76 µM); MIC50 [17]: 1 µg/mL (≈ 0.69 µM); MIC90 [17]: 2 µg/mL (≈ 1.38 µM); MIC50 [20]: > 16 µg/mL; MIC90 [20]: > 16 µg/mL |
